According to ChEMBL document CHEMBL1154567, “New lanostanoids of Ganoderma tsugae” (2000):
Converted amounts (≈) assume the structure as drawn. Numbered stars: 1 amine (or outer) side, 2 acyl side, 3 side chain; on linkers, the order of the positions; unused ones are H or OH. Bridge positions count the residues as written; N and C are the ends. Square brackets hold non-standard residues; d marks the D form. Peptide text beside a SMILES is read from it. I, II: the chains in the order shown. Actinocin(1to9) = Cc1c2oc3c(C)ccc(C(=O)[*:2])c3nc-2c(C(=O)[*:1])c(N)c1=O; NMeV = CN[C@H](C(=O)O)C(C)C; Sar = CNCC(=O)O

Experiments:
Assay type in all cases: functional
[1] = test system: T-24; assay: Cytotoxicity against human T24 cells after 6 days by MTT assay; settings: T-24, 144 h, read-out: ED50 (the source's name)
In short: (§1)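 Human lines (hepatoma PLC/PRF/5, T24, cervical carcinoma HT-3 and SiHa) were kept in DMEM with 10% FBS, 2 mM L-glutamine and penicillin/streptomycin, plus 10 mM HEPES pH 7.3, at 37 °C in CO2. Cells at 1-3 × 10³/100 µL had 6 h to attach, then fresh medium with graded drug concentrations was added for 6 days. Survival was read by 4 h MTT (1 mg/mL in PBS, 10 µL) at 37 °C, with DMSO solubilization.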

[2] = test system: Ca-Ski; assay: Cytotoxicity against human CaSKi cells after 6 days by MTT assay; settings: 144 h, read-out: ED50 (the source's name)
In short: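 CaSki (human cervical carcinoma) kept in DMEM with 10% FBS, 2 mM L-glutamine and penicillin/streptomycin. For the assay, 1-3 × 10³ cells/100 µL were seeded and left 6 h to attach. Medium was then replaced with fresh medium holding a range of drug concentrations, plus 10 mM HEPES pH 7.3, at 37 °C in CO₂. After 6 days, MTT (1 mg/mL in PBS) was added for 4 h. Formazan was dissolved in DMSO.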

[3] = Cytotoxicity against human PLC/PRF/5 cells after 6 days by MTT assay; settings: PLC-PRF-5, 144 h, read-out: ED50 (the source's name); in short: as §1
[4] = Cytotoxicity against mouse 212 cells after 6 days by MTT assay; settings: 144 h, read-out: ED50 (the source's name)
In short: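 The 212 line is an inducible Ha-ras-transformed NIH/3T3 line. It was grown in alpha MEM with 10% calf serum and antibiotics, plus 10 mM HEPES pH 7.3, at 37 °C in CO2. Cells were seeded at 1-3 × 10³/100 µL and allowed 6 h to attach. Medium was then swapped for fresh medium carrying various drug concentrations for 6 days. MTT (10 µL of 1 mg/mL) was added for 4 h at 37 °C, and formazan was dissolved in DMSO.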

[5] = test system: HT-3; assay: Cytotoxicity against human HT3 cells after 6 days by MTT assay; settings: HT-3, 144 h, read-out: ED50 (the source's name); in short: as §1
[6] = test system: SiHa; assay: Cytotoxicity against human SiHa cells after 6 days by MTT assay; settings: 144 h, read-out: ED50 (the source's name); in short: as §1

Row | SMILES | EC50 [1] [µg/mL] | EC50 [2] [µg/mL] | EC50 [3] [µg/mL] | EC50 [4] [µg/mL] | EC50 [5] [µg/mL] | EC50 [6] [µg/mL]
1 | CC(=O)O[C@H]1CC[C@]2(C)C3=C(CC[C@H]2C1(C)C)[C@]1(C)CC[C@H]([C@@H](CCC=C(C)C)C(=O)O)[C@@]1(C)CC3 [ACETYL TRAMETENOLIC ACID] | 5.8 (≈ 11.6 µM) | 3.9 (≈ 7.82 µM) | 9.2 (≈ 18.4 µM) |  |  | 
2 | C=C(C)C(C)CC[C@@H](C(=O)O)[C@H]1[C@H](O)C[C@@]2(C)C3=C(CC[C@]12C)[C@@]1(C)CC[C@H](OC(C)=O)C(C)(C)[C@@H]1CC3 (stereo not given in full) [TSUGARIC ACID B] |  |  |  | 10.3 (≈ 19.5 µM) |  | 
3 | Cc1c2oc3c(C)ccc(C(=O)N[C@@H]4C(=O)N[C@H](C(C)C)C(=O)N5CCC[C@H]5C(=O)N(C)CC(=O)N(C)[C@@H](C(C)C)C(=O)O[C@@H]4C)c3nc-2c(C(=O)N[C@@H]2C(=O)N[C@H](C(C)C)C(=O)N3CCC[C@H]3C(=O)N(C)CC(=O)N(C)[C@@H](C(C)C)C(=O)O[C@@H]2C)c(N)c1=O [DACTINOMYCIN] (I: T[dV]P[Sar][NMeV] / II: T[dV]P[Sar][NMeV]; ester I:1-I:C, II:1-II:C; linker I:N-II:N via Actinocin(1to9)) | 0.0015 (≈ 0.00119 µM) | 0.0019 (≈ 0.00151 µM) | 0.0014 (≈ 0.00112 µM) |  |  | 
4 | CC(C)=CCC[C@@H](C(=O)O)[C@H]1CC[C@@]2(C)C3=C(CC[C@]12C)[C@@]1(C)CC[C@H](O)C(C)(C)[C@@H]1CC3 [TRAMETENOLIC ACID] | 4.4 (≈ 9.63 µM) | 6.2 (≈ 13.6 µM) |  |  | 3.5 (≈ 7.66 µM) | 5.5 (≈ 12 µM)
5 | CC(=O)O[C@@H]1CC[C@]2(C)C3=C(CC[C@H]2C1(C)C)[C@]1(C)CC[C@H]([C@@H](CCC=C(C)C)C(=O)O)[C@@]1(C)CC3 [TSUGARIC ACID A] | 3.1 (≈ 6.22 µM) |  | 6.8 (≈ 13.6 µM) |  |  | 
6 | CC(=O)O[C@@H]1CC[C@]2(C)C3=C(CC[C@H]2C1(C)C)[C@]1(C)CC[C@H]([C@@H](CCC=C(C)C)C(=O)O[C@@H]2O[C@H](CO)[C@@H](O)[C@H](O)[C@H]2O)[C@@]1(C)CC3 [TSUGARIOSIDE A] | 1.73 (≈ 2.62 µM) |  |  |  | 6.8 (≈ 10.3 µM) | 8.4 (≈ 12.7 µM)
7 | CC(C)=CCC[C@@H](C(=O)O)[C@H]1CC[C@@]2(C)C3=C(CC[C@]12C)[C@@]1(C)CCC(=O)C(C)(C)[C@@H]1CC3 | 8.2 (≈ 18 µM) | 7.2 (≈ 15.8 µM) | 12.1 (≈ 26.6 µM) |  | 6.9 (≈ 15.2 µM) | 5.1 (≈ 11.2 µM)
8 | C=C(C)/C(C)=C\C[C@@H](C(=O)O[C@@H]1OC[C@@H](O)[C@H](O)[C@H]1O)[C@H]1CC[C@@]2(C)C3=C(CC[C@]12C)[C@@]1(C)CC[C@@H](OC(C)=O)C(C)(C)[C@@H]1CC3 [TSUGARIOSIDE C] | 8.6 (≈ 13.4 µM) |  | 6.5 (≈ 10.1 µM) |  | 7.2 (≈ 11.2 µM) | 9.5 (≈ 14.8 µM)
